Measurements from ChEMBL document CHEMBL4346672, “Antimicrobial and KPC/AmpC inhibitory activity of functionalized benzosiloxaboroles” (Eur J Med Chem, 2019).
The source made the active and inactive calls. No cut-off for these calls is given here.

Key:
Candida parapsilosis = experiment: Antifungal activity against Candida parapsilosis ATCC 22019 assessed as diameter of zone inhibition incubated for 24 hrs by CLSI disc diffusion method; format: functional
In short: (§1)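 Yeast disc diffusion on Mueller-Hinton agar supplemented with 2% glucose and 0.5 mg/L methylene blue. Compounds in DMSO. Yeasts subcultured on Sabouraud dextrose agar before testing. Zones read after 35 °C, 24 h.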

Candida tropicalis = experiment: Antifungal activity against Candida tropicalis IBA 171 assessed as diameter of zone inhibition incubated for 24 hrs by CLSI disc diffusion method; format: functional; in short: as §1
[1] = test system: Staphylococcus epidermidis; experiment: Antibacterial activity against Staphylococcus epidermidis ATCC 12228 assessed as diameter of zone inhibition measured after 18 hrs by CLSI disc diffusion method; format: functional
In short: (§2)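 Disc diffusion on Mueller-Hinton II agar. Compounds dissolved in DMSO. Strains stored at -80 °C and subcultured twice on tryptic soy agar before testing. Inhibition zones read after 35 °C, 18 h.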

Enterococcus faecalis = experiment: Antibacterial activity against Enterococcus faecalis ATCC 29212 assessed as diameter of zone inhibition measured after 18 hrs by CLSI disc diffusion method; format: functional; in short: as §2
Serratia marcescens = details: ATCC 13880
[2] = test system: Meyerozyma guilliermondii; experiment: Antifungal activity against Candida guilliermondii IBA 155 assessed as diameter of zone inhibition incubated for 24 hrs by CLSI disc diffusion method; format: functional; in short: as §1
Burkholderia cepacia = experiment: Antibacterial activity against Burkholderia cepacia ATCC 25416 assessed as diameter of zone inhibition measured after 18 hrs by CLSI disc diffusion method; format: functional; in short: as §2
Staphylococcus aureus = experiment: Antibacterial activity against Staphylococcus aureus ATCC 6538P assessed as diameter of zone inhibition measured after 18 hrs by CLSI disc diffusion method; format: functional; in short: as §2
Acinetobacter baumannii = experiment: Antibacterial activity against Acinetobacter baumannii ATCC 19606 assessed as diameter of zone inhibition measured after 18 hrs by CLSI disc diffusion method; format: functional; in short: as §2
Klebsiella pneumoniae = details: ATCC 13883
Saccharomyces cerevisiae = experiment: Antifungal activity against Saccharomyces cerevisiae ATCC 9763 diameter of zone inhibition incubated for 24 hrs by CLSI disc diffusion method; format: functional
In short: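 Disc-diffusion run on Mueller-Hinton II agar with 2% glucose and 0.5 mg/L methylene blue, using compounds in DMSO. Yeast was precultured on Sabouraud dextrose agar (24–48 h, 30 °C). Zones read after 24 h at 35 °C.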

Enterococcus faecium = experiment: Antibacterial activity against Enterococcus faecium ATCC 6057 assessed as diameter of zone inhibition measured after 18 hrs by CLSI disc diffusion method; format: functional; in short: as §2
Pseudomonas aeruginosa = experiment: Antibacterial activity against Pseudomonas aeruginosa ATCC 27853 assessed as diameter of zone inhibition measured after 18 hrs by CLSI disc diffusion method; format: functional, organism-based; in short: as §2
[3] = test system: Bordetella bronchiseptica; experiment: Antibacterial activity against Bordetella bronchiseptica ATCC 4617 assessed as diameter of zone inhibition measured after 18 hrs by CLSI disc diffusion method; format: functional; in short: as §2
Proteus mirabilis = experiment: Antibacterial activity against Proteus mirabilis ATCC 12453 assessed as diameter of zone inhibition measured after 18 hrs by CLSI disc diffusion method; format: functional; in short: as §2
Bacillus subtilis = experiment: Antibacterial activity against Bacillus subtilis ATCC 6633 assessed as diameter of zone inhibition measured after 18 hrs by CLSI disc diffusion method; format: functional; in short: as §2
[4] = Dissociation constant, pKa1 of compound in 0.1 M NaOH by potentiometric analysis; format: physicochemical
Pichia kudriavzevii = experiment: Antifungal activity against Candida krusei ATCC 6258 assessed as diameter of zone inhibition incubated for 24 hrs by CLSI disc diffusion method; format: functional; in short: as §1
Enterobacter cloacae = experiment: Antibacterial activity against Enterobacter cloacae DSM 6234 assessed as diameter of zone inhibition measured after 18 hrs by CLSI disc diffusion method; format: functional; in short: as §2
Candida albicans = experiment: Antifungal activity against Candida albicans ATCC 90028 assessed as diameter of zone inhibition incubated for 24 hrs by CLSI disc diffusion method; format: functional; in short: as §1
Escherichia coli = experiment: Antibacterial activity against Escherichia coli ATCC 25922 assessed as diameter of zone inhibition measured after 18 hrs by CLSI disc diffusion method; format: functional; in short: as §2
[5] = test system: Stenotrophomonas maltophilia; experiment: Antibacterial activity against Stenotrophomonas maltophilia ATCC 13637 assessed as diameter of zone inhibition measured after 18 hrs by CLSI disc diffusion method; format: functional; in short: as §2

pKa [4]: 6.5
Structure (SMILES): C[Si]1(C)OB(O)c2cccc(Br)c21
diameter of the inhibition zone (DIZ) (Candida parapsilosis): 12 mm
diameter of the inhibition zone (DIZ) (Candida tropicalis): 14 mm
diameter of the inhibition zone (DIZ) [1]: 30 mm
diameter of the inhibition zone (DIZ) (Enterococcus faecalis): 16 mm
DIZ (Serratia marcescens): inactive
diameter of the inhibition zone (DIZ) [2]: 25 mm
diameter of the inhibition zone (DIZ) (Burkholderia cepacia): inactive
diameter of the inhibition zone (DIZ) (Staphylococcus aureus): 35 mm
diameter of the inhibition zone (DIZ) (Acinetobacter baumannii): inactive
DIZ (Klebsiella pneumoniae): inactive
diameter of the inhibition zone (DIZ) (Saccharomyces cerevisiae): 30 mm
diameter of the inhibition zone (DIZ) (Enterococcus faecium): 24 mm
diameter of the inhibition zone (DIZ) (Pseudomonas aeruginosa): inactive
diameter of the inhibition zone (DIZ) [3]: inactive
diameter of the inhibition zone (DIZ) (Proteus mirabilis): 15 mm
diameter of the inhibition zone (DIZ) (Bacillus subtilis): 30 mm
diameter of the inhibition zone (DIZ) (Pichia kudriavzevii): 24 mm
diameter of the inhibition zone (DIZ) (Enterobacter cloacae): inactive
diameter of the inhibition zone (DIZ) (Candida albicans): 17 mm
diameter of the inhibition zone (DIZ) (Escherichia coli): inactive
diameter of the inhibition zone (DIZ) [5]: 13 mm
